Results: ChEMBL document CHEMBL3588770, “Novel spirohydantoin derivative as a potent multireceptor-active antipsychotic and antidepressant agent” (Bioorg Med Chem, 2015)
Calls of active or inactive are those of the source. The rule behind the calls is not given here.

Legend:
[1] = target: D(2) dopamine receptor (Homo sapiens) (UniProt P14416); test: Agonist activity at human recombinant D2 receptor expressed in HEK293 cells at 1 uM; type: cell-based
Summary of the method: (§1)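 Functional assays run by a contract lab on CHO or HEK-293 cells stably expressing the human receptor. Read-out was intracellular cAMP, IP1 or Ca2+ release. A single test concentration of 1.0E-06 was used, in duplicate. Data are mean % of the control response.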

[2] = target: D(3) dopamine receptor (Homo sapiens) (UniProt P35462); test: Antagonist activity at human recombinant D3 receptor expressed in CHO cells assessed as inhibition of dopamine-induced intracellular cAMP release at 1 uM by HTRF method; type: functional, cell-based; summary of the method: as §1
[3] = target: T1, 5-hydroxytryptamine receptor 1A (Homo sapiens) (UniProt P08908); test: Agonist activity at human recombinant 5HT1A receptor expressed in HEK293 cells at 1 uM; type: cell-based; summary of the method: as §1
T1 sequence (whole entry): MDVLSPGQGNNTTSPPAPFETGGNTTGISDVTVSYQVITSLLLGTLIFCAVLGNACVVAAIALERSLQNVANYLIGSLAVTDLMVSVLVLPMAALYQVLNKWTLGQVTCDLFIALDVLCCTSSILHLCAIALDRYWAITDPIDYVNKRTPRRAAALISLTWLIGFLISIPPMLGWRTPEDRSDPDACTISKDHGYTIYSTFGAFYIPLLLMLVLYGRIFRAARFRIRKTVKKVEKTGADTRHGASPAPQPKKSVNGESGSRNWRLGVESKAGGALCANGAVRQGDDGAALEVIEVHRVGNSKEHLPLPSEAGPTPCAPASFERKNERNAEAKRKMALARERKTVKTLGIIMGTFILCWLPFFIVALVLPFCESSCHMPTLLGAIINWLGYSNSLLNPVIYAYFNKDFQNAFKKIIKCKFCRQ

[4] = target: T1, 5-hydroxytryptamine receptor 1A (Homo sapiens); test: Antagonist activity at human recombinant 5HT1A receptor expressed in HEK293 cells assessed as inhibition of 8-OH-DPAT-induced response at 1 uM; type: cell-based; summary of the method: as §1
[5] = target: 5-hydroxytryptamine receptor 2A (Homo sapiens) (UniProt P28223); test: Antagonist activity at human recombinant 5HT2A receptor expressed in HEK293 cells assessed as inhibition of serotonin-induced intracellular IP1 release at 1 uM by HTRF assay; type: functional, cell-based; summary of the method: as §1
[6] = target: 5-hydroxytryptamine receptor 7 (Homo sapiens) (UniProt P34969); test: Agonist activity at human recombinant 5HT7 receptor expressed in CHO cells assessed as intracellular cAMP release at 1 uM by HTRF assay; type: functional, cell-based; summary of the method: as §1
[7] = target: Adrenergic receptor alpha-1 (Homo sapiens) (UniProt P35348+P25100+P35368); test: Antagonist activity at human recombinant alpha1 adrenoceptor expressed in CHO cells assessed as inhibition of agonist induced response at 1 uM; type: cell-based; summary of the method: as §1
[8] = target: T2, Alpha-2C adrenergic receptor (Homo sapiens) (UniProt P18825); test: Agonist activity at human recombinant alpha2C adrenoceptor expressed in CHO cells assessed as intracellular cAMP release at 1 uM by HTRF assay; type: functional, cell-based; summary of the method: as §1
T2 sequence (whole entry): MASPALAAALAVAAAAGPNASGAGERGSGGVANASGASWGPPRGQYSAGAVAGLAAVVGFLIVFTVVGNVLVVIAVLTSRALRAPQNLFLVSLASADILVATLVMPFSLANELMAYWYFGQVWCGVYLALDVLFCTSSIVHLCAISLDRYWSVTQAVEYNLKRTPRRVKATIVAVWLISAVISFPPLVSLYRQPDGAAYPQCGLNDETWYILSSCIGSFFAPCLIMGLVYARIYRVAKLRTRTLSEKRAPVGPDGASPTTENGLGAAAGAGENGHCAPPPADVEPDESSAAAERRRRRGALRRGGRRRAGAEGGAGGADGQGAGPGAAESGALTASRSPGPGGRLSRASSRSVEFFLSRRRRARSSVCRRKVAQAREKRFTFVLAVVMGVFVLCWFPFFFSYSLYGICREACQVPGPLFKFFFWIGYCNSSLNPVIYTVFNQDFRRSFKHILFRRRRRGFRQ

Mus musculus [9] = test: In vivo agonist activity at D2 receptor in ip dosed Swiss albino mouse assessed as induction of climbing behaviour; type: functional, organism-based
Mus musculus [10] = test: In vivo partial agonist activity at 5HT1A receptor in CD-1 mouse assessed as change in body temperature at 10 mg/kg, ip measured after 30 mins (reference value: -0.1 degC); type: functional, organism-based
Summary of the method: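 Male CD-1 mice, 7-9 per dose, dosed i.p. Rectal temperature was recorded at 30, 60, 90 and 120 min. Results are the change from basal temperature taken at the start of the experiment.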

Mus musculus [11] = test: In vivo partial agonist activity at 5HT1A receptor in CD-1 mouse assessed as change in body temperature at 5 mg/kg, ip measured after 60 mins (reference value: -0.1 degC); type: functional, organism-based
Summary of the method: (§2)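 Male CD-1 mice, 7-9 per dose, compound suspended in 1% aqueous Tween 80 and given i.p. at 10 ml/kg. Rectal temperature was taken by thermometer 30, 60, 90 and 120 min after dosing. Change (Δt) is expressed against basal temperature measured at the start. Mean ± SEM, one-way ANOVA with Bonferroni test.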

Mus musculus [12] = test: In vivo partial agonist activity at 5HT1A receptor in CD-1 mouse assessed as change in body temperature at 5 mg/kg, ip measured after 90 mins (reference value: -0.1 degC); type: functional, organism-based; summary of the method: as §2
Mus musculus [13] = test: In vivo partial agonist activity at 5HT1A receptor in CD-1 mouse assessed as change in body temperature at 5 mg/kg, ip measured after 120 mins (reference value: -0.1 degC); type: functional, organism-based; summary of the method: as §2
Rattus norvegicus = test: Induction of lower lip retraction in Wistar rat at 5 to 40 mg/kg, ip; type: functional, organism-based
Mus musculus [14] = test: In vivo agonist activity at 5HT2A receptor in Swiss albino mouse assessed as induction of head twitch response at 5 to 40 mg/kg, ip; type: functional, organism-based
Mus musculus [15] = test: In vivo antagonist activity at 5HT2A receptor in ip dosed Swiss albino mouse assessed as inhibition of (+/-)-DOI-induced head twitch response; type: functional
Summary of the method: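 Male Swiss albino mice, 5-6 per dose, habituated 20 min in glass cages. Compound was given i.p. 60 min pretest. Head twitches were induced by (±)DOI 2.5 mg/kg and counted for 20 min. ID50 is the dose inhibiting twitches by 50%.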

Mus musculus [16] = test: Antipsychotic activity in CD-1 mouse assessed as inhibition of D-amphetamine-induced hyperlocomotor activity at 0.156 to 0.625 mg/kg, ip; type: functional, organism-based
Summary of the method: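 Male CD-1 mice, 8-10 per dose. d-Amphetamine was given s.c. 30 min pretest; test compound i.p. 60 min pretest in 1% Tween 80. After 30 min habituation in the activity monitor, ambulation crossings were counted for 1 h, recorded every 5 min.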

Mus musculus [17] = test: Anti-depressant like activity in Swiss albino mouse assessed as shortening of immobility time at 2.5 mg/kg, ip by forced swim test; type: functional
Summary of the method: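 Forced swim test in male Swiss albino mice, 7-9 per dose. Compound was given i.p. in 1% Tween 80 at 10 ml/kg, 60 min pretest. Mice swam for 6 min in a cylinder with 6 cm of water at 23-25 °C. Immobility was scored over the last 4 min. Analysis was one-way ANOVA with Bonferroni.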

Mus musculus [18] = species: Mus musculus; test: Ratio of MED for catalepsy in CD-1 mouse to ED50 for antipsychotic activity in CD-1 mouse

Sequence of D(3) dopamine receptor (Homo sapiens) (P35462 whole entry): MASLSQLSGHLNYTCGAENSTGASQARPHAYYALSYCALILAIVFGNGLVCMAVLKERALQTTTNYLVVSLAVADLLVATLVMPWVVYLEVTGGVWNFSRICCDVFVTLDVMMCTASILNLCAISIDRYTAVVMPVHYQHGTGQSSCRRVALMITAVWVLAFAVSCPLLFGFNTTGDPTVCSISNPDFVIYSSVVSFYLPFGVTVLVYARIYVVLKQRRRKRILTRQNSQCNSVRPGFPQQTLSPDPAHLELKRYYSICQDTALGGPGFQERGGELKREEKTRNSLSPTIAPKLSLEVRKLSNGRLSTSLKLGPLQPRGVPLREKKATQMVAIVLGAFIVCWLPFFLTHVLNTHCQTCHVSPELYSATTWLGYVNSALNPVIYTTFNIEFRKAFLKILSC
Sequence of 5-hydroxytryptamine receptor 7 (Homo sapiens) (P34969 whole entry): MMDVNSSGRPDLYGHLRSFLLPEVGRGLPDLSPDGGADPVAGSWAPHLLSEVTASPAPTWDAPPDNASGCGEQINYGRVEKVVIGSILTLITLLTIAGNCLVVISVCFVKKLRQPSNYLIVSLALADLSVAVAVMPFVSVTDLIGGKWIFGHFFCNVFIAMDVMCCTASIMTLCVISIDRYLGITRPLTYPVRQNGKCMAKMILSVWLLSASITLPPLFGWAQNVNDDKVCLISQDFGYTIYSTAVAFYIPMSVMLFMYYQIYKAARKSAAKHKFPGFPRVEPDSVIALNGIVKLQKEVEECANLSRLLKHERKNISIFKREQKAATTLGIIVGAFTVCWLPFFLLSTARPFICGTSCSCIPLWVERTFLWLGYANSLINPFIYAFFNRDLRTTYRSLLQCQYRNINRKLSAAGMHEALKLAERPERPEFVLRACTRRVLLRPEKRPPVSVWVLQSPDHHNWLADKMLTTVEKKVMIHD
Sequence of 5-hydroxytryptamine receptor 2A (Homo sapiens) (P28223 whole entry): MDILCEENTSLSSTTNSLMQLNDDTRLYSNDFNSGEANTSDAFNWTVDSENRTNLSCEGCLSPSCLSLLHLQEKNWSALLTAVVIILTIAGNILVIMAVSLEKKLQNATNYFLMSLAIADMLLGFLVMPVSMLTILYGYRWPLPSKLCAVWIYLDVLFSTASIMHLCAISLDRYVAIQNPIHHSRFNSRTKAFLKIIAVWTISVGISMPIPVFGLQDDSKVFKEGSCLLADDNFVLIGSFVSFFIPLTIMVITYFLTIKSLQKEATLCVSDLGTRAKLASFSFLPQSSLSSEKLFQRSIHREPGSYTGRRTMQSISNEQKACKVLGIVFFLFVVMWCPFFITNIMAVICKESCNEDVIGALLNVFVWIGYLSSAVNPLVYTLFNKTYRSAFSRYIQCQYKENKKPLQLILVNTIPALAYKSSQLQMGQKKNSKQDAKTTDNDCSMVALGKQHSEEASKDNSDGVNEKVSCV
Sequence of D(2) dopamine receptor (Homo sapiens) (P14416 whole entry): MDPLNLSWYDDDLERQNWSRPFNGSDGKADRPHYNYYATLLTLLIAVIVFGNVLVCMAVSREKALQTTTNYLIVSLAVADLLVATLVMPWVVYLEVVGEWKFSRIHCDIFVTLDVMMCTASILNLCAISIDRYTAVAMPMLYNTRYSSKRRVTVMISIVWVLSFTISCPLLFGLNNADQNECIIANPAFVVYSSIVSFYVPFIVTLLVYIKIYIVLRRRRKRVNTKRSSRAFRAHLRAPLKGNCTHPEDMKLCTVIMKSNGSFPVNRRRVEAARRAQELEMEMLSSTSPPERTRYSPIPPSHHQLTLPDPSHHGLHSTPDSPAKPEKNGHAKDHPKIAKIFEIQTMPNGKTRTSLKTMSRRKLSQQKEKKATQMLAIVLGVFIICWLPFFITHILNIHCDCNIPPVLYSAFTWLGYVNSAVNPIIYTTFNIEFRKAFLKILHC

Activity [1]	inhibition [2]	Activity [3]	inhibition [4]	inhibition [5]	Activity [6]	inhibition [7]	Activity [8]	SMILES	Activity (Mus musculus [9])	deltaT (Mus musculus [10])	deltaT (Mus musculus [11])	deltaT (Mus musculus [12])	deltaT (Mus musculus [13])	Activity (Rattus norvegicus)	Activity (Mus musculus [14])	ED50 (Mus musculus [15])	inhibition (Mus musculus [16])	inhibition in vivo at 2.5 mg/kg (Mus musculus [17])	Ratio (Mus musculus [18])
20%	66%	37%	102%	18%	6%	95%	15%	COc1ccccc1N1CCN(CCCCN2C(=O)NC3(CCc4ccccc43)C2=O)CC1 (configuration not stated)											
24%	53%	26%	101%	27%	6%	94%	20%	COc1ccccc1N1CCN(CCCCN2C(=O)NC3(CCCc4ccccc43)C2=O)CC1 (configuration not stated)	inactive	-1.9 °C	-0.7 °C	-0.7 °C	-0.6 °C	inactive	inactive	19.6 mg/kg	Active	37%	50
